# Laboratory results published in the RNAGym collection of RNA variant scans (doi:10.1038/s41586-018-0170-7).
# B1: tRNA (parent)
# chain: GUUCCGUUGGCGUAAUGGUAACGCGUCUCCCUCCUAAGGAGAAGACUGCGGGUUCGAGUCCCGUACGGAACG
# Variants of: B1
# Experiment: yeast fitness, log relative to wild type (ln ratio); higher = fitter; tRNA-Arg(CCU), competitive growth, 37 C, 1 M NaCl
# How it was run: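 For each genotype, fitness is defined as the natural log of its generation number over the wild type's. The tRNA-Arg(CCU) variant library was on a HIS3 centromeric plasmid in BY4742 with the chromosomal gene removed, and pools were first grown 4 generations in SC-HIS at 30 °C and then ~6.5 generations (~26.5 h) in SC-HIS 1M NaCl at 37 °C. Generations were calculated from OD-scaled log2 output/input frequency, weighted by inverse variance across replicates, using counts from 125 bp paired-end Illumina sequencing.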
row,Variant,yeast fitness (ln)
1,AUUCCGUUGGCGUAAUGGUAACGCGUCUCCCUCCUAAGGAGACGAUUGCGGGUUCGAGUCCCGUAUGGGUCG [G1A A43C C46U C66U A69G A70U],-0.259
2,AUUCCGUUGGCGUAAUGGUAACGCGUCUCCCUCCUAAGGAGACGAUUGCGGGUUCGAGUCCCGUACGGGAUG [G1A A43C C46U A69G C71U],-0.0151
3,AUUCCGUUGGCGUAAUGGUAACGCGUCUCCCUCCUAAGGAGACGAUUGCGGGUUCGAGUCCCGUACGGGUCG [G1A A43C C46U A69G A70U],-0.0688
4,AUUCCGUUGGCGUAAUGGUAACGCGUCUCCCUCCUAAGGAGACGAUUGCGGGUUCGAGUCCCGUACGGGGCG [G1A A43C C46U A69G A70G],-0.104
5,AUUCCGUUGGCGUAAUGGUAACGCGUCUCCCUCCUAAGGAGAAGACUGCGGGUUCGAGUCCCGUACGGAACG [G1A],-0.0233
6,AUUCCGUUGGCGUAAUGGUAACGCGUCUCCCUCCUAAGGAGACGACUGCGGGUUCGAGUCCCGUAUGGAUUG [G1A A43C C66U A70U C71U],-0.25
7,AUUCCGUUGGCGUAAUGGUAACGCGUCUCCCUCCUAAGGAGACGACUGCGGGUUCGAGUCCCGUAUGGAACG [G1A A43C C66U],-0.172
8,AUUCCGUUGGCGUAAUGGUAACGCGUCUCCCUCCUAAGGAGACGAUUGCGGGUUCGAGUCCCGUACGGAUCG [G1A A43C C46U A70U],-0.0611
9,AUUCCGUUGGCGUAAUGGUAACGCGUCUCCCUCCUAAGGAGACGAUUGCGGGUUCGAGUCCCGUACGGAGCG [G1A A43C C46U A70G],-0.166
10,AUUCCGUUGGCGUAAUGGUAACGCGUCUCCCUCCUAAGGAGAAGACUGCGGGUUCGAGUCCCGUACGGAGUG [G1A A70G C71U],-0.0244
11,AUUCCGUUGGCGUAAUGGUAACGCGUCUCCCUCCUAAGGAGACGACUGCGGGUUCGAGUCCCGUACGGGGUG [G1A A43C A69G A70G C71U],-0.353
12,AUUCCGUUGGCGUAAUGGUAACGCGUCUCCCUCCUAAGGAGACGAUUGCGGGUUCGAGUCCCGUAUGGAGUG [G1A A43C C46U C66U A70G C71U],-0.192
13,AUUCCGUUGGCGUAAUGGUAACGCGUUUCCCUCCUAAGGAGAAGACUGCGGGUUCGAGUCCCGUACGGAACG [G1A C27U],-0.105
14,AUUCCGUUGGCGUAAUGGUAACGCGUCUCCCUCCUAAGGAGACGACUGCGGGUUCGAGUCCCGUACGGGGCG [G1A A43C A69G A70G],-0.11
15,AUUCCGUUGGCGUAAUGGUAACGCGUCUCCCUCCUAAGGAGACGACUGCGGGUUCGAGUCCCGUACGGGUCG [G1A A43C A69G A70U],-0.257
16,AUUCCGUUGGCGUAAUGGUAACGCGUCUCCCUCCUAAGGAGACGAUUGCGGGUUCGAGUCCCGUAUGGGGUG [G1A A43C C46U C66U A69G A70G C71U],-0.263
17,AUUCCGUUGGCGUAAUGGUAACGCGUCUCCCUCCUAAGGAGACGAUUGCGGGUUCGAGUCCCGUAUGGAGCG [G1A A43C C46U C66U A70G],-0.1
18,AUUCCGUUGGCGUAAUGGUAACGCGUCUCCCUCCUAAGGAGACGAUUGCGGGUUCGAGUCCCGUAUGGAUCG [G1A A43C C46U C66U A70U],-0.124
19,AUUCCGUUGGCGUAAUGGUAACGCGUCUCCCUCCUAAGGAGACGAUUGCGGGUUCGAGUCCCGUACGGAAUG [G1A A43C C46U C71U],-0.00436

row,Variant,yeast fitness (ln)
1,AUUCCGUUGGCGUAAUGGUAACGCGUCUCCCUCCUAAGGAGAAGACUGCGGGUUCGAGUCCCGUACGGAGCG [G1A A70G],-0.204
2,AUUCCGUUGGCGUAAUGGUAACGCGUCUCCCUCCUAAGGAGAAGACUGCGGGUUCGAGUCCCGUACGGAUCG [G1A A70U],-0.044
3,AUUCCGUUGGCGUAAUGGUAACGCGUCUCCCUCCUAAGGAGACGACUGCGGGUUCGAGUCCCGUACGGAAUG [G1A A43C C71U],-0.0202
4,AUUCCGUUGGCGUAAUGGUAACGCGUCUCCCUCCUAAGGAGACGACUGCGGGUUCGAGUCCCGUAUGGGGCG [G1A A43C C66U A69G A70G],-0.243
5,AUUCCGUUGGCGUAAUGGUAACGCGUCUCCCUCCUAAGGAGACGACUGCGGGUUCGAGUCCCGUAUGGGUCG [G1A A43C C66U A69G A70U],-0.373
6,AUUCCGUUGGCGUAAUGGUAACGCGUCUCCCUCCUAAGGAGACGAUUGCGGGUUCGAGUCCCGUACGGAACG [G1A A43C C46U],-0.059
7,AUUCCGUUGGCGUAAUGGUAACGCGUCUCCCUCCUAAGGAGACGAUUGCGGGUUCGAGUCCCGUACGGAGUG [G1A A43C C46U A70G C71U],-0.032
8,AUUCCGUUGGCGUAAUGGUAACGCGUCUCCCUCCUAAGGAGACGACUGCGGGUUCGAGUCCCGUACGGAACG [G1A A43C],-0.119
9,AUUCCGUUGGCGUAAUGGUAACGCGUCUCCCUCCUAAGGAGACGAUUGCGGGUUCGAGUCCCGUACGGGGUG [G1A A43C C46U A69G A70G C71U],-0.13
10,AUUCCGUUGGCGUAAUGGUAACGCGUCUCCCUCCUAAGGAGACGAUUGCGGGUUCGAGUCCCGUAAGGAUUG [G1A A43C C46U C66A A70U C71U],-0.189
11,AUUCCGUUGGCGUAAUGGUAACGCGUCUCCCUCCUAAGGAGACGACUGCGGGUUCGAGUCCCGUACGGAUCG [G1A A43C A70U],-0.13
12,AUUCCGUUGGCGUAAUGGUAACGCGUCUCCCUCCUAAGGAGACGACUGCGGGUUCGAGUCCCGUACGGAGCG [G1A A43C A70G],-0.159
13,AUUCCGUUGGCGUAAUGGUAACGCGUCUCCCUCCUAAGGAGACGACUGCGGGUUCGAGUCCCGUACGGAUUG [G1A A43C A70U C71U],-0.32
14,AUUCCGUUGGCGUAAUGGUAACGCGUCUCCCUCCUAAGGAGACGAUUGCGGGUUCGAGUCCCGUAUGGGUUG [G1A A43C C46U C66U A69G A70U C71U],-0.469
15,AUUCCGUUGGCGUAAUGGUAACGCGUCUCCCUCCUAAGGAGAAGACUGCGGGUUCGAGUCCCGUACGGGAUG [G1A A69G C71U],-0.0087
16,AUUCCGUUGGCGUAAUGGUAACGCGUCUCCCUCCUAAGGAGACGACUGCGGGUUCGAGUCCCGUACGGGACG [G1A A43C A69G],-0.145
17,AUUCCGUUGGCGUAAUGGUAACGCGUCUCCCUCCUAAGGAGACGACUGCGGGUUCGAGUCCCGUAAGGGGUG [G1A A43C C66A A69G A70G C71U],-0.249
18,AUUCCGUUGGCGUAAUGGUAACGCGUCUCCCUCCUAAGGAGACGACUGCGGGUUCGAGUCCCGUAAGGGUUG [G1A A43C C66A A69G A70U C71U],-0.257
19,AUUCCGUUGGCGUAAUGGUAACGCGUCUCCCUCCUAAGGAGAAGACUGCGGGUUCGAGUCCCGUACGGGGUG [G1A A69G A70G C71U],-0.0385
